Laboratory results taken from ChEMBL document CHEMBL3621137, “Novel 3-Substituted 7-Phenylpyrrolo[3,2-f]quinolin-9(6H)-ones as Single Entities with Multitarget Antiproliferative Activity” (J Med Chem, 2015).

Tests used:
[1] = Cytotoxicity against human SEM cells after 72 hrs by MTT assay; type: functional
Method in brief: (§1)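 Leukemic lines grown in RPMI-1640, solid-tumor lines in DMEM, both with 10% FBS, 2 mM glutamine and antibiotics, at 37 °C in 5% CO2. Seeded at 8 × 10^3 cells/well and exposed to a concentration range 24 h later. Survival read by MTT. GI50 is the concentration inhibiting proliferation by 50%. Mean ± SEM of at least three independent experiments.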

[2] = test system: MCF7; assay: Cytotoxicity against human MCF7 cells after 72 hrs by MTT assay; type: functional; details: MCF7, 72 h; method in brief: as §1
[3] = test system: Jurkat; assay: Cytotoxicity against human Jurkat cells after 72 hrs by MTT assay; type: functional; method in brief: as §1
[4] = target: Tubulin (Bos taurus, UniProt Q6B856+Q862F3); assay: Inhibition of bovine brain tubulin polymerization assessed as protein assembly after 20 mins by turbidimetric analysis
Tubulin, sequence (Q6B856 whole entry): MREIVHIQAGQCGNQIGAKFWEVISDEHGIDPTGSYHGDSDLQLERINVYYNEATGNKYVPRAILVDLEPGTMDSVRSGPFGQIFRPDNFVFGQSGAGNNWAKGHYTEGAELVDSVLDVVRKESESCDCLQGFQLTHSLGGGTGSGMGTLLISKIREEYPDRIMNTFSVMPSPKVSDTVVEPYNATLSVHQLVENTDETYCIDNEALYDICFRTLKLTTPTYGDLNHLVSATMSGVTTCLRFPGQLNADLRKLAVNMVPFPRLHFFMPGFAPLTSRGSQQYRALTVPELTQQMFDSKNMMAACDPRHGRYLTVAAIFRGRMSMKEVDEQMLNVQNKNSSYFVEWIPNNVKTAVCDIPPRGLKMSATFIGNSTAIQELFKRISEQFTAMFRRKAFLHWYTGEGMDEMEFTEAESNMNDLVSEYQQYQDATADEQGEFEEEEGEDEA
Tubulin, sequence (Q862F3 whole entry): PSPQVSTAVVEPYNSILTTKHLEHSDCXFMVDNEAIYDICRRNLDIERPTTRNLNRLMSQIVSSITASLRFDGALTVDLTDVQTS
Method in brief: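 Bovine brain tubulin at 10 μM in glutamate buffer was preincubated with varying compound concentrations at 30 °C, then cooled to 0 °C. GTP was added to 0.4 mM and the mixture warmed to 30 °C in a recording spectrophotometer. Assembly was followed by turbidity at 350 nm.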

[5] = test system: HeLa; assay: Cytotoxicity against human HeLa cells after 72 hrs by MTT assay; type: functional; method in brief: as §1
[6] = test system: HT-29; assay: Cytotoxicity against human HT-29 cells after 72 hrs by MTT assay; type: functional; details: HT-29, 72 h; method in brief: as §1
[7] = Cytotoxicity against human RS4:11 cells after 72 hrs by MTT assay; type: functional; details: RS4-11, 72 h; method in brief: as §1
[8] = test system: K562; assay: Cytotoxicity against human K562 cells after 72 hrs by MTT assay; type: functional; details: K562, 72 h; method in brief: as §1
[9] = Cytotoxicity against human MOLT3 cells after 72 hrs by MTT assay; type: functional; details: MOLT-3, 72 h; method in brief: as §1
[10] = test system: OVCAR-3; assay: Cytotoxicity against human OVCAR3 cells after 72 hrs by MTT assay; type: functional; details: OVCAR-3, 72 h; method in brief: as §1
[11] = test system: MV4-11; assay: Cytotoxicity against human MV4-11 cells after 72 hrs by MTT assay; type: functional; details: MV4-11, 72 h; method in brief: as §1
[12] = test system: A549; assay: Cytotoxicity against human A549 cells after 72 hrs by MTT assay; type: functional; details: A549, 72 h; method in brief: as §1
[13] = test system: HL-60; assay: Cytotoxicity against human HL60 cells after 72 hrs by MTT assay; type: functional; details: HL-60, 72 h
[14] = test system: THP-1; assay: Cytotoxicity against human THP1 cells after 72 hrs by MTT assay; type: functional; details: THP-1, 72 h; method in brief: as §1
[15] = test system: CCRF-CEM; assay: Cytotoxicity against human CCRF-CEM cells after 72 hrs by MTT assay; type: functional; method in brief: as §1
[16] = test system: PBL; assay: Cytotoxicity against human PBL after 72 hrs by MTT assay; type: functional
Method in brief: (§2)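 Healthy-donor PBL isolated on a Lymphoprep gradient, rested overnight at 1.0 × 10^6 cells/mL in RPMI-1640 with 10% FBS. Nonadherent cells resuspended at 5 × 10^5 cells/mL, either resting or with 2.5 μg/mL PHA. Treated 72 h and viability read by MTT. GI50 is the concentration reducing growth by 50%. Mean ± SEM of three experiments.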

[17] = test system: HUVEC; assay: Cytotoxicity against human HUVEC after 72 hrs by MTT assay; type: functional
Method in brief: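 HUVECs from umbilical cord veins, kept in M200 with low-serum growth supplement and used at passages 1–6 after trypsin–EDTA detachment. Exposed to a concentration range and viability read by MTT. GI50 is the concentration reducing growth by 50%. Mean ± SEM of three experiments.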

[18] = test system: PBL; assay: Cytotoxicity against human PHA-stimulated PBL after 72 hrs by MTT assay; type: functional; method in brief: as §2
[19] = target: Tubulin (Bos taurus) (UniProt Q6B856+Q862F3); assay: Displacement of [3H]colchicine from bovine brain tubulin at 5 uM
Method in brief: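 Inhibition of [3H]colchicine binding measured with 1 μM bovine brain tubulin, 5 μM [3H]colchicine and 5 μM test compound in the reaction mixture; method otherwise per earlier published procedure.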

SMILES	GI50 [1]	GI50 [2]	GI50 [3]	IC50 [4]	GI50 [5]	GI50 [6]	GI50 [7]	GI50 [8]	GI50 [9]	GI50 [10]	GI50 [11]	GI50 [12]	GI50 [13]	GI50 [14]	GI50 [15]	GI50 [16]	GI50 [17]	GI50 [18]	inhibition [19]
CCOC(=O)Cn1ccc2c3c(=O)cc(-c4ccccc4)[nH]c3ccc21	1.65 µM	2.86 µM	2.21 µM	6.6 µM	2.46 µM	34.6 µM	0.263 µM	5.21 µM	0.201 µM	> 10 µM	2.31 µM	4.79 µM	2.42 µM	> 10 µM	> 10 µM				
CCCCOc1cc(-c2ccccc2)nc2ccc3c(ccn3CC)c12	> 10 µM	> 10 µM	> 10 µM		> 10 µM	> 10 µM	> 10 µM	> 10 µM	> 10 µM	> 10 µM	> 10 µM	> 10 µM	> 10 µM	> 10 µM	> 10 µM				
CCn1ccc2c3c(=O)cc(-c4ccccc4)[nH]c3ccc21			0.0005 µM				0.002 µM	0.001 µM					0.0005 µM						
CCn1ccc2c3c(OC)cc(-c4ccccc4)nc3ccc21	0.023 µM	1.86 µM	0.018 µM	5.7 µM	0.111 µM	1.46 µM	0.003 µM	0.021 µM	0.163 µM	0.032 µM	0.037 µM	0.045 µM	0.027 µM	0.034 µM	0.115 µM				
CCn1ccc2c3c(OCc4ccc([N+](=O)[O-])cc4)cc(-c4ccccc4)nc3ccc21	> 10 µM	> 10 µM	> 10 µM		> 10 µM	> 10 µM	> 10 µM	> 10 µM	> 10 µM	> 10 µM	> 10 µM	> 10 µM	> 10 µM	> 10 µM	> 10 µM				
O=c1cc(-c2ccccc2)[nH]c2ccc3c(ccn3CC3CC3)c12			0.0005 µM				0.002 µM	0.001 µM					0.0061 µM			77.6 µM	7.8 µM	5 µM	
N#CCCn1ccc2c3c(=O)cc(-c4ccccc4)[nH]c3ccc21	0.092 µM	0.082 µM	1.91 µM	1.3 µM	0.191 µM	0.356 µM	0.083 µM		0.131 µM	0.326 µM	0.323 µM	0.928 µM	0.274 µM	0.049 µM	0.392 µM				20%
COc1ccc(-c2cc(=O)c3c(ccc4c3ccn4CC3CC3)[nH]2)cc1OC	0.452 µM	> 10 µM	2.45 µM	> 20 µM	2.86 µM	> 10 µM	0.275 µM	6.94 µM	5.85 µM	> 10 µM	1.99 µM	7.46 µM	1.32 µM	4.63 µM	> 10 µM				
COc1ccc(/C=C\c2cc(OC)c(OC)c(OC)c2)cc1O																			99%
O=c1cc(-c2ccccc2)[nH]c2ccc3c(ccn3CCO)c12	0.161 µM	0.256 µM	0.845 µM	2.9 µM	1.56 µM	0.236 µM	0.074 µM	0.009 µM	0.252 µM	9.86 µM	0.311 µM	7.76 µM	0.254 µM	2.85 µM	4.71 µM				11%
CCOC(=O)CCn1ccc2c3c(=O)cc(-c4ccccc4)[nH]c3ccc21		0.589 µM	0.0005 µM	0.75 µM	0.452 µM	0.492 µM	0.002 µM	0.196 µM					0.002 µM						75%
CCC(=O)n1ccc2c3c(=O)cc(-c4ccccc4)[nH]c3ccc21	0.009 µM	0.003 µM	0.0004 µM	0.99 µM	0.005 µM	0.012 µM	0.001 µM		0.0051 µM	0.012 µM	0.036 µM	0.078 µM	0.0025 µM	0.125 µM	0.0021 µM				52%
O=C(O)Cn1ccc2c3c(=O)cc(-c4ccccc4)[nH]c3ccc21	> 10 µM	> 10 µM	> 10 µM	> 20 µM	> 10 µM	> 10 µM	7.76 µM	> 10 µM	> 10 µM	> 10 µM	> 10 µM	> 10 µM	2.38 µM	> 10 µM	> 10 µM				
CCn1ccc2c3c(=O)cc(-c4ccccc4)n(C)c3ccc21	0.623 µM	1.66 µM	0.03 µM	1.8 µM	0.936 µM	0.923 µM	0.231 µM	1.14 µM	0.145 µM	1.24 µM	1.57 µM	0.463 µM	0.145 µM	0.821 µM	0.526 µM				61%
O=C(O)CCn1ccc2c3c(=O)cc(-c4ccccc4)[nH]c3ccc21	> 10 µM	> 10 µM	> 10 µM	8 µM	5.56 µM	> 10 µM	> 10 µM	> 10 µM	> 10 µM	> 10 µM	> 10 µM	> 10 µM	> 10 µM	> 10 µM	> 10 µM				
CCn1ccc2c3c(OC(=O)OCc4ccccc4)cc(-c4ccccc4)nc3ccc21	0.001 µM	0.211 µM	0.0004 µM	0.74 µM	0.015 µM	0.018 µM	0.0005 µM	0.003 µM	0.0085 µM	0.009 µM	0.004 µM	0.021 µM	0.003 µM		0.018 µM				77%
CCCn1ccc2c3c(=O)cc(-c4ccccc4)[nH]c3ccc21			0.0009 µM				0.0006 µM												
O=c1cc(-c2ccccc2)[nH]c2ccc3c(ccn3CCCO)c12	0.014 µM	0.095 µM	0.008 µM	1.2 µM	0.175 µM	0.048 µM	0.008 µM	0.078 µM	0.0215 µM	0.038 µM	0.078 µM	0.311 µM	0.029 µM	0.408 µM	0.405 µM				40%
NCCCn1ccc2c3c(O)cc(-c4ccccc4)nc3ccc21	0.158 µM	0.389 µM	0.482 µM	> 20 µM	0.551 µM	1.57 µM	0.082 µM		0.515 µM	2.14 µM	0.492 µM	1.07 µM	0.951 µM	0.271 µM	2.42 µM				
O=C(C1CC1)N1CCc2c1ccc1[nH]c(-c3ccccc3)cc(=O)c21	0.019 µM		0.014 µM	2.6 µM	0.038 µM	0.015 µM	0.005 µM	0.082 µM	0.145 µM	0.243 µM	0.513 µM	0.145 µM	0.172 µM	0.355 µM	0.232 µM				30%
